In ChEMBL document CHEMBL1138354, “2-(2'-((dimethylamino)methyl)-4'-(fluoroalkoxy)-phenylthio)benzenamine derivatives as serotonin transporter imaging agents” (J Med Chem, 2007):

What was measured:
[1] = test system: Bone; assay: Biodistribution in iv dosed rat bone after 30 mins; type: ADME, organism-based, Bone element; settings: in vivo, 0.5 h
How it was run: (§1)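 [18F]-labeled tracer was given to rats under isoflurane anesthesia: 0.2 ml sterile water with 1 mg/mL BSA and 10–100 μCi, into the femoral vein. Three rats per group. Animals were killed by cervical dislocation under anesthesia at the stated time. Organs were removed, weighed and counted. Uptake was calculated as percent dose against a 1% aliquot of the injected dose counted alongside.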

[2] = test system: Muscle tissue; assay: Biodistribution in iv dosed rat muscle after 240 mins; type: ADME, organism-based; settings: in vivo, 4 h; how it was run: as §1
[3] = test system: Pancreas; assay: Biodistribution in iv dosed rat pancreas after 2 mins; type: ADME, organism-based; settings: in vivo
[4] = test system: Bone; assay: Biodistribution in iv dosed rat bone after 240 mins; type: ADME, organism-based, Bone element; settings: in vivo, 4 h; how it was run: as §1
[5] = test system: Spleen; assay: Biodistribution in iv dosed rat spleen after 240 mins; type: ADME, organism-based; settings: in vivo, 4 h
[6] = Partition coefficient, log P at pH 7.4; type: physicochemical; settings: octanol/water
[7] = test system: Striatum; assay: Biodistribution in iv dosed rat striatum assessed as radioactivity after 120 mins; type: ADME, organism-based; settings: in vivo, 2 h
[8] = test system: Bone; assay: Biodistribution in iv dosed rat bone after 120 mins; type: ADME, organism-based, Bone element; settings: in vivo, 2 h; how it was run: as §1
[9] = test system: Zone of skin; assay: Biodistribution in iv dosed rat skin after 60 mins; type: ADME, organism-based; settings: in vivo, 1 h
[10] = test system: Pancreas; assay: Biodistribution in iv dosed rat pancreas after 120 mins; type: ADME, organism-based; settings: in vivo, 2 h; how it was run: as §1
[11] = test system: Nucleic Acid; assay: Ratio of drug level in hippocampus to cerebellum in rat assessed as radioactivity after 30 mins; type: ADME, tissue-based; settings: in vivo, 0.5 h
How it was run: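 Groups of three normal rats under isoflurane received the [18F] tracer (10–100 μCi in 0.2 ml sterile water containing 1 mg/mL BSA) into the femoral vein. They were killed by cervical dislocation under anesthesia at the stated time. Cortex, striatum, hippocampus, hypothalamus and cerebellum were dissected, weighed and gamma-counted. %dose/g was set against a 100-fold diluted dose aliquot, and each region was divided by cerebellum.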

[12] = test system: Nucleic Acid; assay: Ratio of drug level in hippocampus to cerebellum in rat assessed as radioactivity after 2 mins; type: ADME, tissue-based; settings: in vivo
[13] = test system: Liver; assay: Biodistribution in iv dosed rat liver after 30 mins; type: ADME, organism-based; settings: in vivo, 0.5 h; how it was run: as §1
[14] = test system: Zone of skin; assay: Biodistribution in iv dosed rat skin after 2 mins; type: ADME, organism-based; settings: in vivo
[15] = test system: Zone of skin; assay: Biodistribution in iv dosed rat skin after 240 mins; type: ADME, organism-based; settings: in vivo, 4 h
[16] = test system: Pancreas; assay: Biodistribution in iv dosed rat pancreas after 240 mins; type: ADME, organism-based; settings: in vivo, 4 h
[17] = test system: Pancreas; assay: Biodistribution in iv dosed rat pancreas after 30 mins; type: ADME, organism-based; settings: in vivo, 0.5 h
How it was run: (§2)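 Rats, 3 per group, under isoflurane. ¹⁸F tracer (10–100 μCi) in 0.2 ml sterile water with 1 mg/mL BSA injected into the femoral vein. Killed by cervical dislocation under anesthesia at the stated time. Organs removed, weighed and counted. % dose/organ calculated against counts of a 1% diluted aliquot of the injected dose.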

[18] = test system: Nucleic Acid; assay: Ratio of drug level in cortex to cerebellum in rat assessed as radioactivity after 60 mins; type: ADME, tissue-based; settings: in vivo, 1 h
[19] = test system: Nucleic Acid; assay: Ratio of drug level in hypothalamus to cerebellum in rat assessed as radioactivity after 60 mins; type: ADME, tissue-based; settings: in vivo, 1 h
[20] = test system: Zone of skin; assay: Biodistribution in iv dosed rat skin after 120 mins; type: ADME, organism-based; settings: in vivo, 2 h; how it was run: as §2
[21] = test system: Striatum; assay: Biodistribution in iv dosed rat striatum assessed as radioactivity after 60 mins; type: ADME, organism-based; settings: in vivo, 1 h
[22] = test system: Pancreas; assay: Biodistribution in iv dosed rat pancreas after 60 mins; type: ADME, organism-based; settings: in vivo, 1 h
[23] = test system: Muscle tissue; assay: Biodistribution in iv dosed rat muscle after 360 mins; type: ADME, organism-based; settings: in vivo, 6 h; how it was run: as §1
[24] = test system: Blood; assay: Biodistribution in iv dosed rat blood after 360 mins; type: ADME, organism-based; settings: in vivo, 6 h; how it was run: as §1
[25] = test system: Lung; assay: Biodistribution in iv dosed rat lung after 360 mins; type: ADME, organism-based; settings: in vivo, 6 h; how it was run: as §1
[26] = test system: Spleen; assay: Biodistribution in iv dosed rat spleen after 360 mins; type: ADME, organism-based; settings: in vivo, 6 h
[27] = test system: Nucleic Acid; assay: Ratio of drug level in cortex to cerebellum in rat after 360 mins; type: ADME, tissue-based; settings: in vivo, 6 h
[28] = test system: Nucleic Acid; assay: Ratio of drug level in hippocampus to cerebellum in rat after 360 mins; type: ADME, tissue-based; settings: in vivo, 6 h
[29] = test system: Heart; assay: Biodistribution in iv dosed rat heart after 360 mins; type: ADME, organism-based; settings: in vivo, 6 h; how it was run: as §1
[30] = test system: Kidney; assay: Biodistribution in iv dosed rat kidney after 360 mins; type: ADME, organism-based; settings: in vivo, 6 h; how it was run: as §1
[31] = test system: Brain; assay: Biodistribution in iv dosed rat brain after 360 mins; type: ADME, organism-based; settings: in vivo, 6 h; how it was run: as §1
[32] = test system: Nucleic Acid; assay: Ratio of drug level in hypothalamus to cerebellum in rat after 360 mins; type: ADME, tissue-based; settings: in vivo, 6 h
[33] = test system: Nucleic Acid; assay: Ratio of drug level in striatum to cerebellum in rat after 360 mins; type: ADME, tissue-based; settings: in vivo, 6 h
[34] = test system: Bone; assay: Biodistribution in iv dosed rat bone after 360 mins; type: ADME, organism-based, Bone element; settings: in vivo, 6 h; how it was run: as §1
[35] = test system: Liver; assay: Biodistribution in iv dosed rat liver after 360 mins; type: ADME, organism-based; settings: in vivo, 6 h; how it was run: as §1
[36] = test system: Zone of skin; assay: Biodistribution in iv dosed rat skin after 360 mins; type: ADME, organism-based; settings: in vivo, 6 h

Drug uptake [1] [%ID]	Drug uptake [2] [%ID]	Drug uptake [4] [%ID]	Drug uptake [5] [%ID]	logD [6]	Drug uptake [7] [% ID/g]	Drug uptake [8] [%ID]	Drug uptake [9] [%ID]	Ratio [11]	Ratio [12]	Drug uptake [13] [%ID]	Drug uptake [14] [%ID]	Drug uptake [15] [%ID]	Ratio [18]	Ratio [19]	Drug uptake [20] [%ID]	Drug uptake [21] [% ID/g]	Compound	other results
7.11	2.28	3.3	0.09	2.15	0.36	2.92	8.44	2.59	1.19	4.24	8.78	3.77	4.78	5.52	4.32	0.7	CN(C)Cc1cc(OCC[18F])ccc1Sc1ccccc1N	Drug uptake [3]: 0.92 %ID; Drug uptake [10]: 0.08 %ID; Drug uptake [16]: 0.04 %ID; Drug uptake [17]: 0.24 %ID; Drug uptake [22]: 0.19 %ID
8.17	8.37	12.5	0.39	2.52	1.37	9.3	7.86	1.63	0.88	4.58	5.3	6.79	2.41	2.97	7.07	1.27	CN(C)Cc1cc(OCC[18F])ccc1Sc1ccc(Br)cc1N	Drug uptake [23]: 8.98 %ID; Drug uptake [24]: 4.75 %ID; Drug uptake [25]: 1.89 %ID; Drug uptake [26]: 0.29 %ID; Ratio [27]: 3.2; Ratio [28]: 3.08; Drug uptake [29]: 0.13 %ID; Drug uptake [30]: 1.13 %ID; Drug uptake [31]: 1.36 %ID; Ratio [32]: 4.32; Ratio [33]: 3.8; Drug uptake [34]: 15.3 %ID; Drug uptake [35]: 1.86 %ID; Drug uptake [36]: 6.52 %ID
